According to ChEMBL document CHEMBL1155296, “Design, synthesis and biological evaluation of novel pyridine derivatives as anticancer agents and phosphodiesterase 3 inhibitors” (Bioorg Med Chem, 2009):

How the values were obtained:
[1] = biological target: T1, cGMP-inhibited 3',5'-cyclic phosphodiesterase 3A (Homo sapiens, UniProt Q14432); test: Inhibition of human recombinant PDE3A assessed as cGMP hydrolysis at 50 uM after 60 mins by fluorescence polarization assay using tetramethylrhodamine-tagged cGMP as substrate
T1 sequence (Q14432 whole entry): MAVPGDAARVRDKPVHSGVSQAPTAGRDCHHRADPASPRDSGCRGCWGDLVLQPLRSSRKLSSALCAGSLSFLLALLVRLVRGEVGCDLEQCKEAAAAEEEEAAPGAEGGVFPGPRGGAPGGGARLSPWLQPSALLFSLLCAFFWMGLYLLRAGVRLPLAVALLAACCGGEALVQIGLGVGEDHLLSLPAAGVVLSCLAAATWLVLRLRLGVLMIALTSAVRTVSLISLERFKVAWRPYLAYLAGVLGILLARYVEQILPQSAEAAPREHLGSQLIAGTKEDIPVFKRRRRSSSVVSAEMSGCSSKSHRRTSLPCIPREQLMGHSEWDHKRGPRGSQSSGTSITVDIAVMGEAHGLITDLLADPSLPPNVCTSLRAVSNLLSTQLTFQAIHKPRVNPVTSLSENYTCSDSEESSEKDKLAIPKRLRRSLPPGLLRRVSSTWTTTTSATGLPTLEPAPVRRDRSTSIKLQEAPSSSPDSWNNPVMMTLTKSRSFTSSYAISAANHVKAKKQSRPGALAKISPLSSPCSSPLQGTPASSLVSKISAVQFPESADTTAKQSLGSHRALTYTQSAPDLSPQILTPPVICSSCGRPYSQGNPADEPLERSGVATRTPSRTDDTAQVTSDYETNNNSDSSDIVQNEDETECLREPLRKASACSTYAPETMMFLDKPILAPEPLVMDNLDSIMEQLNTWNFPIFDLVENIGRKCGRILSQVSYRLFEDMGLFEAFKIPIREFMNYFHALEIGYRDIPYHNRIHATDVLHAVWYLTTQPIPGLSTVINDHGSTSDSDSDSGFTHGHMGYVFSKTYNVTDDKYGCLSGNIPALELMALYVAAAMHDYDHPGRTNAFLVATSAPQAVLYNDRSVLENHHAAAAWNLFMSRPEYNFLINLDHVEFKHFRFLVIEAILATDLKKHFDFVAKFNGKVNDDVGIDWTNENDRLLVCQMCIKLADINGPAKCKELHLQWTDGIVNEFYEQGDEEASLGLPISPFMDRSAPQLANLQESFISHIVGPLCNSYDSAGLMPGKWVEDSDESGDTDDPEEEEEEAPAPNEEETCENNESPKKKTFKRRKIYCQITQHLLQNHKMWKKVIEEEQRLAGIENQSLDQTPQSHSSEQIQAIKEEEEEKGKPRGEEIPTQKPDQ
Method in brief: (§1)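 Single-point screen at 50 μM in triplicate. Recombinant PDE3A in 10 mM Tris-HCl pH 7.2, 10 mM MgCl2, 0.05% NaN3, 0.1% phosphate-free BSA. Substrate 50 nM FI-cAMP and/or TAMRA-cGMP, hydrolysis read simultaneously by IMAP fluorescence polarization after 60 min at room temperature and termination with binding solution.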

HT-29 [2] = test: Growth inhibition of human HT-29 cells at 50 uM after 72 hrs by luminescent assay; type: functional; settings: HT-29, 72 h, read-out: GI
Method in brief: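 HT-29 cells in RPMI 1640 with 5% FBS at 37 °C, 5% CO2, >95% viability required. Plated at 5000 cells/well and left 18–24 h, then given 50 μM compound in triplicate. Viability measured 72 h later by CellTiter-Glo luminescence.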

HT-29 [3] = test: Growth inhibition of human HT-29 cells after 72 hrs by luminescent assay; type: functional, cell-based; settings: HT-29, 72 h
Method in brief: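 HT-29 cells (ATCC) in RPMI 1640 + 5% FBS, 37 °C, 5% CO2; only cultures >95% viable (Trypan blue) used. Seeded 5000 cells/well, 18–24 h before treatment. Live cells read by CellTiter-Glo luminescence (ATP content) 72 h post-treatment.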

[4] = biological target: T1, cGMP-inhibited 3',5'-cyclic phosphodiesterase 3A; test: Inhibition of human recombinant PDE3A assessed as cAMP hydrolysis at 50 uM after 60 mins by fluorescence polarization assay using fluorescein-tagged cAMP as substrate; method in brief: as §1
[5] = biological target: T1, cGMP-inhibited 3',5'-cyclic phosphodiesterase 3A; test: Inhibition of human recombinant PDE3A assessed as cGMP hydrolysis after 60 mins by fluorescence polarization assay using tetramethylrhodamine-tagged cGMP as substrate

| inhibition [1] [%] | IC50 (HT-29 [3]) [µM] | inhibition [4] [%] | IC50 [5] [µM] | Structure (SMILES) | inhibition of growth at 50 µM (HT-29 [2]) [%] |
| --- | --- | --- | --- | --- | --- |
| 50 | 14.2 | 30 |  | CCOc1ccc(-c2cc(-c3ccc(Br)cc3)[nH]c(=N)c2C#N)cc1 | 75 |
| 3 |  | 18 |  | N#Cc1c(-c2ccsc2)cc(-c2ccc3c(c2)OCO3)[nH]c1=N | 45 |
| 26.2 | 3 | 19 |  | CCOc1ccccc1-c1cc(-c2ccc3c(c2)OCO3)[nH]c(=N)c1C#N | 91.2 |
| 22.3 |  | 10.5 |  | CCOc1ccc(-c2cc(-c3ccc4c(c3)OCO4)[nH]c(=O)c2C#N)cc1 | 3.84 |
| 42 |  | 1.5 |  | N#Cc1c(-c2ccsc2)cc(-c2ccc(Br)cc2)[nH]c1=N | -5 |
| 15.1 |  | 6.12 |  | COc1ccccc1-c1cc(-c2ccc(Br)cc2)[nH]c(=O)c1C#N | 13.6 |
| -8.99 | 12 | 45.9 |  | CCOc1ccc(-c2cc(-c3ccc4c(c3)OCO4)[nH]c(=N)c2C#N)cc1 | 87.7 |
| -5 |  | 2 |  | N#Cc1c(-c2ccsc2)cc(-c2ccc(Br)cc2)[nH]c1=O | -25 |
| 49.6 |  | 32.3 |  | N#Cc1c(-c2cccs2)cc(-c2ccc3c(c2)OCO3)[nH]c1=O | 6.14 |
| 35 | > 50 | 77 |  | Cc1[nH]c(=O)c(C#N)cc1-c1ccncc1 [MILRINONE] | 0 |
|  | 50 | 16.3 |  | COc1ccccc1-c1cc(-c2ccc(Br)cc2)[nH]c(=N)c1C#N | 75 |
| 10.8 |  | 4.76 |  | CCOc1ccc(-c2cc(-c3ccc(Br)cc3)[nH]c(=O)c2C#N)cc1 | 10.7 |
| 126 | 13 | 37.9 |  | CCOc1ccccc1-c1cc(-c2ccc(Br)cc2)[nH]c(=N)c1C#N | 99.8 |
| 14.4 |  | 7.65 |  | CCOc1ccccc1-c1cc(-c2ccc3c(c2)OCO3)[nH]c(=O)c1C#N | 8.28 |
| 35.2 |  | 13.1 |  | CCOc1ccccc1-c1cc(-c2ccc(Br)cc2)[nH]c(=O)c1C#N | 2.81 |
| 35 | 4.17 | 45 |  | COc1ccccc1-c1cc(-c2ccc3c(c2)OCO3)[nH]c(=N)c1C#N | 95 |
| 4 |  | 3 |  | N#Cc1c(-c2cccs2)cc(-c2ccc(Br)cc2)[nH]c1=O | -20 |
|  | 35 | 3.57 |  | N#Cc1c(-c2cccs2)cc(-c2ccc(Br)cc2)[nH]c1=N | 98.7 |
| 20 |  | 8 |  | N#Cc1c(-c2ccsc2)cc(-c2ccc3c(c2)OCO3)[nH]c1=O | -25 |
| 10 |  | 5 |  | N#Cc1c(-c2cccs2)cc(-c2ccc3c(c2)OCO3)[nH]c1=N | -20 |
| 30 |  | 30 |  | COc1ccccc1-c1cc(-c2ccc3c(c2)OCO3)[nH]c(=O)c1C#N | 0 |
|  |  |  | 27 | CCOc1ccccc1-c1cc(-c2ccc(Br)cc2)nc(N)c1C#N |  |
